This is an account of results in ChEMBL document CHEMBL1123080, “Synthesis and antiviral activity of the carbocyclic analogues of (E)-5-(2-halovinyl)-2'-deoxyuridines and (E)-5-(2-halovinyl)-2'-deoxycytidines” (1985).

What all share (type): functional
Experiment [1] deals with L1210. The experiment is described as follows: Minimum inhibitory concentration (MIC) required to inhibit proliferation of murine leukemia L1210 (wild type). As to conditions: Mus musculus. In short, it runs like this:
(§1)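 Cell proliferation assay. Cultures were exposed to compound during their linear growth phase, and growth was monitored. The MIC is the concentration that inhibits cell proliferation by 50%.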

The species entered for a further experiment is Rattus norvegicus. Kind of experiment: Minimum inhibitory concentration (MIC) required to inhibit proliferation of Novikoff rat hepatoma. A digest of the protocol:
as §1

Experiment [2] concerns Vesicular stomatitis virus. Kind of experiment: Minimum inhibitory concentration (MIC) required to reduce vesicular stomatis virus induced cytopathogenicity in primary rabbit kidney cell cultures. A digest of the protocol: (§2)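 Primary rabbit kidney cell cultures were infected with virus and treated with compound. The MIC is the concentration that reduces virus-induced cytopathogenicity by 50%. Cytotoxicity was scored as microscopically visible alteration of normal cell morphology, with 400 μg/mL the highest concentration tested.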
On the technique in general: Cytopathic effects are the visible damage that an infection or toxin causes in cultured cells.

The test system of experiment [3] is Human alphaherpesvirus 1. The experiment is described as follows: Minimum inhibitory concentration (MIC) required to reduce HSV-1 strain McIntyre induced cytopathogenicity in primary rabbit kidney cell cultures. In short, it runs like this:
as §2

Experiment [4] concerns Human alphaherpesvirus 1. The experiment is described as follows: Minimum inhibitory concentration (MIC) required to reduce thymidine kinase deficient HSV-1 induced cytopathogenicity in primary rabbit kidney cell cultures. A digest of the protocol:
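The virus was a dThd kinase-deficient mutant of HSV-1 strain B2006, passaged several times in primary rabbit kidney cells. The MIC is the concentration that reduces cytopathogenicity by 50% in primary rabbit kidney cell cultures. Cytotoxicity was scored by microscopic cell morphology, up to 400 μg/mL.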

Experiment [5] concerns Human alphaherpesvirus 2. The experiment is described as follows: Minimum inhibitory concentration (MIC) required to reduce HSV-2 strain (Lyons) induced cytopathogenicity in primary rabbit kidney cell cultures. A digest of the protocol: as §2
For experiment [6], the system named is Human alphaherpesvirus 1. Kind of experiment: Minimum inhibitory concentration (MIC) required to reduce HSV-1 strain (F) induced cytopathogenicity in primary rabbit kidney cell cultures. A digest of the protocol:
as §2

Experiment [7] concerns Human alphaherpesvirus 1. Kind of experiment: Minimum inhibitory concentration (MIC) required to reduce Herpes simplex virus (HSV-1) KOS strain induced cytopathogenicity in primary rabbit kidney cell cultures. A digest of the protocol: as §2
The subject of experiment [8] is L1210. The experiment is described as follows: Minimum inhibitory concentration (MIC) required to inhibit proliferation of murine leukemia L1210 (TK-). The note with it: Mus musculus. In short, it runs like this:
as §1

A further experiment is filed under the species Homo sapiens. Kind of experiment: Minimum inhibitory concentration (MIC) required to inhibit proliferation of human lymphoblast Raji. A digest of the protocol:
as §1

The subject of experiment [9] is Human alphaherpesvirus 2. The experiment is described as follows: Minimum inhibitory concentration (MIC) required to reduce HSV-2 strain G induced cytopathogenicity in primary rabbit kidney cell cultures. In short, it runs like this: as §2
For experiment [10], the system named is Mus musculus. Kind of experiment: The survival rate was evaluated for its effect of systemic treatment on NMRI mice infected intraperitoneally with HSV-1 (KOS) when administered perorally. In short, it runs like this:
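Mice were infected intraperitoneally with HSV-1 (KOS). Compound was given at 100 mg/kg per day from day 0 to day 4 postinfection, as a 2 mg/mL suspension in water by gavage once daily. Survivors were counted at day 20 postinfection.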

For experiment [11], the species on record is Mus musculus. The experiment is described as follows: The survival rate was evaluated for its effect of systemic treatment on hairless (hr/hr) mice infected intracutaneously with HSV-1 (KOS) at percent concentration of 0.3.
In experiment [12] the test system is Mus musculus. The experiment is described as follows: The survival rate was evaluated for its effect of systemic treatment on NMRI mice infected intraperitoneally with HSV-1 (KOS) when administered intraperitoneally. In short, it runs like this: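 Mice were infected intraperitoneally with HSV-1 (KOS). Compound was given at 100 mg/kg per day from day 0 to day 4 postinfection, intraperitoneally, at 1 mg/mL in physiological saline with 10% propylene glycol, twice daily. Survivors were counted at day 20 postinfection.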

The species entered for experiment [13] is Mus musculus. Kind of experiment: The survival rate was evaluated for its effect of systemic treatment on hairless (hr/hr) mice infected intracutaneously with HSV-1 (KOS) at percent concentration of 3.
The species entered for experiment [14] is Mus musculus. The experiment is described as follows: The survival rate was evaluated for its effect of systemic treatment on hairless (hr/hr) mice infected intracutaneously with HSV-1 (KOS) at percent concentration of 1.

Converted amounts (≈) assume the structure as drawn. Bounds are passed on as bounds.

Take `O=c1[nH]c(=O)n([C@@H]2C[C@H](CO)[C@@H](O)C2)cc1I`: the MIC50 was greater than 200 µg/mL against L1210 [1]; 22.8 µg/mL (≈ 64.7 µM) in the experiment listed under Rattus norvegicus; greater than 400 µg/mL in [2]; 0.2 µg/mL (≈ 0.568 µM) against Human alphaherpesvirus 1 [3]; greater than 400 µg/mL against Human alphaherpesvirus 1 [4]; 20 µg/mL (≈ 56.8 µM) against Human alphaherpesvirus 2 [5]. For the same molecule, the MIC50 in the experiment with Human alphaherpesvirus 1 [6] is 0.2 µg/mL (≈ 0.568 µM); against Human alphaherpesvirus 1 [7], 0.2 µg/mL (≈ 0.568 µM); against L1210 [8], greater than 200 µg/mL; in the experiment filed under Homo sapiens, greater than 200 µg/mL; against Human alphaherpesvirus 2 [9] it was 40 µg/mL (≈ 114 µM).

Consider `O=c1[nH]c(=O)n([C@H]2C[C@@H](CO)[C@H](O)C2)cc1/C=C/Br`, for which the MIC50 against L1210 [1] was greater than 200 µg/mL; in the experiment listed under Rattus norvegicus it was greater than 200 µg/mL; in experiment [2], greater than 400 µg/mL; in the experiment on Human alphaherpesvirus 1 [3], 0.04 µg/mL (≈ 0.121 µM); in the experiment with Human alphaherpesvirus 1 [4], greater than 400 µg/mL; with Human alphaherpesvirus 2 [5], 7 µg/mL (≈ 21.1 µM). Besides, the MIC50 in the experiment with Human alphaherpesvirus 1 [6] is 0.07 µg/mL (≈ 0.211 µM); in the experiment on Human alphaherpesvirus 1 [7], 0.07 µg/mL (≈ 0.211 µM); with L1210 [8], greater than 200 µg/mL; in the experiment listed under Homo sapiens, greater than 200 µg/mL; against Human alphaherpesvirus 2 [9], 20 µg/mL (≈ 60.4 µM). The Survival rate is reported as 0 in the experiment on Mus musculus [10]; 0 in the experiment listed under Mus musculus [11]; 3 in the experiment on Mus musculus [12]; 2 in the experiment filed under Mus musculus [13]; 0 in the experiment filed under Mus musculus [14].

On to `NC1NC(=O)N([C@H]2C[C@H](O)[C@@H](CO)O2)C=C1/C=C/Br` (stereo partly drawn), for which the MIC50 in experiment [2] was greater than 400 µg/mL; against Human alphaherpesvirus 1 [3], 0.06 µg/mL (≈ 0.18 µM); against Human alphaherpesvirus 2 [5], 9 µg/mL (≈ 26.9 µM); against Human alphaherpesvirus 1 [6], 0.07 µg/mL (≈ 0.209 µM); against Human alphaherpesvirus 1 [7], 0.07 µg/mL (≈ 0.209 µM); in the experiment with Human alphaherpesvirus 2 [9] it was 7 µg/mL (≈ 20.9 µM).

Consider `O=c1[nH]c(=O)n([C@H]2C[C@H](O)[C@@H](CO)O2)cc1I` [IDOXURIDINE], for which the MIC50 against L1210 [1] is 35.6 µg/mL (≈ 101 µM); in the experiment listed under Rattus norvegicus, 5.5 µg/mL (≈ 15.5 µM); in experiment [2], greater than 400 µg/mL; against Human alphaherpesvirus 1 [3] it was 0.2 µg/mL (≈ 0.565 µM); against Human alphaherpesvirus 1 [4], greater than 400 µg/mL; against Human alphaherpesvirus 2 [5] it was 0.2 µg/mL (≈ 0.565 µM). Besides, the MIC50 is 0.2 µg/mL (≈ 0.565 µM) in the experiment with Human alphaherpesvirus 1 [6]; 0.2 µg/mL (≈ 0.565 µM) in the experiment with Human alphaherpesvirus 1 [7]; greater than 500 µg/mL against L1210 [8]; 4.7 µg/mL (≈ 13.3 µM) in the experiment listed under Homo sapiens; 0.7 µg/mL (≈ 1.98 µM) against Human alphaherpesvirus 2 [9].

For the molecule `O=c1[nH]c(=O)n([C@H]2C[C@H](O)[C@@H](CO)O2)cc1/C=C/I`, the MIC50 with L1210 [1] is 16.3 µg/mL (≈ 42.9 µM); in the experiment filed under Rattus norvegicus, 4.6 µg/mL (≈ 12.1 µM); in experiment [2], greater than 400 µg/mL; with Human alphaherpesvirus 1 [3] it was 0.02 µg/mL (≈ 0.0526 µM); against Human alphaherpesvirus 1 [4], greater than 10 µg/mL; in the experiment on Human alphaherpesvirus 2 [5], 2 µg/mL (≈ 5.26 µM). Further, the MIC50 in the experiment on Human alphaherpesvirus 1 [6] amounted to 0.02 µg/mL (≈ 0.0526 µM); in the experiment on Human alphaherpesvirus 1 [7], 0.007 µg/mL (≈ 0.0184 µM); in the experiment with L1210 [8] it was 5.1 µg/mL (≈ 13.4 µM); in the experiment filed under Homo sapiens, 21.1 µg/mL (≈ 55.5 µM); in the experiment on Human alphaherpesvirus 2 [9], 2 µg/mL (≈ 5.26 µM).

For `O=c1[nH]c(=O)n(C2CC(O)C(CO)C2)cc1/C=C/I` (stereo not drawn), the MIC50 against L1210 [1] was greater than 200 µg/mL; in the experiment listed under Rattus norvegicus, greater than 200 µg/mL; in experiment [2], greater than 400 µg/mL; against Human alphaherpesvirus 1 [3], 0.07 µg/mL (≈ 0.185 µM); with Human alphaherpesvirus 1 [4], greater than 400 µg/mL; against Human alphaherpesvirus 2 [5], 7 µg/mL (≈ 18.5 µM). For the same molecule, the MIC50 with Human alphaherpesvirus 1 [6] is 0.1 µg/mL (≈ 0.264 µM); against Human alphaherpesvirus 1 [7] it was 0.07 µg/mL (≈ 0.185 µM); in the experiment with L1210 [8] it was greater than 200 µg/mL; in the experiment listed under Homo sapiens, greater than 200 µg/mL; with Human alphaherpesvirus 2 [9] it was 2 µg/mL (≈ 5.29 µM).

Take `Nc1nc(=O)n(C2CC(O)C(CO)C2)cc1/C=C/Br` (stereo not drawn): the MIC50 in experiment [2] is greater than 400 µg/mL; against Human alphaherpesvirus 1 [3], 0.2 µg/mL (≈ 0.606 µM); in the experiment on Human alphaherpesvirus 1 [4], greater than 400 µg/mL; against Human alphaherpesvirus 2 [5] it was 20 µg/mL (≈ 60.6 µM); against Human alphaherpesvirus 1 [6] it was 0.1 µg/mL (≈ 0.303 µM); in the experiment on Human alphaherpesvirus 1 [7], 0.2 µg/mL (≈ 0.606 µM). The MIC50 in the experiment on Human alphaherpesvirus 2 [9] amounted to 20 µg/mL (≈ 60.6 µM).
